Screening results: PubChem, several laboratories
HNF4A DNA FP = change in binding of human HNF4 alpha to DNA | P41235 | HNF4a-FITC DNA binding, fluorescence polarization, 1 h | activity change, % at 10 µM | 0.3% of 360,000 active; in the data active means activity change above about 30%, passing the limit was not always enough
Target sequence (P41235 whole entry, looked up): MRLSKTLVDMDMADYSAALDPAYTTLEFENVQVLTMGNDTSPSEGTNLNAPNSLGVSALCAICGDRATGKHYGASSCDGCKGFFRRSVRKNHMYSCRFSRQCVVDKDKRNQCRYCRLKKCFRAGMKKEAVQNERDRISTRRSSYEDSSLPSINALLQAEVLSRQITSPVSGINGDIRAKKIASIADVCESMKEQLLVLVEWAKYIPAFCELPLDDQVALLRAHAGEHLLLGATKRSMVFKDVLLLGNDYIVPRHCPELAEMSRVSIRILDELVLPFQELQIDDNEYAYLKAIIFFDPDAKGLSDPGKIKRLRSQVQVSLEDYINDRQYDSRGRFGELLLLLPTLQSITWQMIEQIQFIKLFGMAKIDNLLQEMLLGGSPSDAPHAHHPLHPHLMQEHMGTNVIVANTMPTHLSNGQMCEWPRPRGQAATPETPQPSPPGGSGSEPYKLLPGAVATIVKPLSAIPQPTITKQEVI
TPT1 inh = C. albicans TPT1 enzyme inhibition; recombinant caTPT1, FP RNA substrate dephosphorylation; inhibition, % at 5 µM; 0.81% of 300,000 active;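 active means inhibition above the mean of all tested compounds plus 3 SD, set per screening campaign, cut at about 24% in these data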;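 further: plate controls were DMSO alone for no effect and ferristatin control at 100 nM for full effect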
Rpn11 block = Rpn11 (human) deubiquitinase inhibition | human 26S proteasome, Ub4-pepOG fluorescence polarization; 20S core pre-blocked with epoxomicin | 0.59% of 360,000 active | O00487 | inhibition, % at 20 µM | AID 588493;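 active means inhibition at 20 µM, scaled to each plate's controls, above about 33%, limit read from the data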
CSN deneddyl inh = CSN deneddylation inhibition | Q92905 | Purified CSN, SCF-Nedd8-OG deneddylation, fluorescence polarization | inhibition, % at 12.5 µM | 0.38% of 360,000 active;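 active means pattern-corrected inhibition above about 35%, with an unprinted fluorescence ratio check between 0.5 and 1.5, limit read from the data, passing the limit was not always enough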;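 further: 0% = enzyme with substrate and 100% = substrate without enzyme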
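assay system = purified human Csn5 enzyme expressed in HEK293T cells | amount = 0.24 nM enzyme | buffer or medium = Tris/NaCl/DTT buffer, pH 7.5 | reagent = 10 nM SCFSkp2-Nedd8OG | compound = one concentration, 12.5 µM, 0.25% DMSO | times = 90 min reaction at room temperature | signal = FP | read-out basis = % inhibition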
TPT1 inh confirm = confirmation of Candida albicans TPT1 inhibitors. shares compounds with TPT1 inh. recombinant caTPT1, fluorescence polarization, RNase T1 coupled. inhibition, % at 5 µM. 74% of 2,400 active. AID 2149;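 active means inhibition above the primary screen limit, the mean inhibition of all tested compounds plus 3 SD, cut at about 25% in these data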
RNase T1 counter = blocks Aspergillus oryzae RNase T1, a TPT1 counter-screen | shares compounds with TPT1 inh | RNase T1 cleavage, fluorescence polarization, 1536-well | inhibition, % at 5 µM | 83% of 2,400 active;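 active means inhibition above the solvent-only control well mean plus 3 SD, limit set per screening run, cut at about 23% in these data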;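 further: plate controls were DMSO wells with enzyme for no effect and wells without RNase T1 for full effect; inhibitors block cleavage so intact labeled substrate keeps polarization high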
Target sequence (P00651 whole entry, looked up): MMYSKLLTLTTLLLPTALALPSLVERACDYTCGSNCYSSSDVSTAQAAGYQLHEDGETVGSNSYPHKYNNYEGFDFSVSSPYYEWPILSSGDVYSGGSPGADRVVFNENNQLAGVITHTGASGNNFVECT
Starred values were filed as active, the others as inactive; nt = no result shown. In the library only some 1.5% were active in any assay of this set; here they are far more common.

SMILES	HNF4A DNA FP	TPT1 inh	Rpn11 block	CSN deneddyl inh	TPT1 inh confirm	RNase T1 counter
CN(C)c1ccc(C2C=C(c3ccc(Cl)cc3OC(F)F)Nc3ncnn32)cc1 (centres undefined)	34	49*	nt	24	43*	56*
CC1C/C(=C/c2cccn2C)C(=O)/C(=C/c2cccn2C)C1 (centres undefined)	91	191*	nt	-67	187*	170*
CN(c1ccccc1)c1ccc(/C=C/[N+](=O)[O-])cc1	2	42*	20	6	55*	71*
Cc1cc(NC(=O)c2cc(-c3ccccn3)nc3ccccc23)no1	-2	0	-2	-2	nt	nt
Cc1cccc(N2CCN(C(=O)c3ccc4c(c3)NC(=O)C(CSCc3cccc(F)c3)N4)CC2C)c1 (centres undefined)	81*	98*	nt	33	99*	110*
CC1(C(=O)NS(=O)(=O)C2CC2)CCCN(C(=O)c2ccco2)C1 (centres undefined)	-4	nt	-4	-7	nt	nt
O=C(/C=C/c1ccc2ccccc2n1)c1cc(Cl)ccc1O	27	44*	nt	18	46*	59*
O=C(/C(=C(\[O-])c1ccccc1)[n+]1ccc2ccccc2c1)c1ccc(Cl)cc1	5	0	18	7	nt	nt
CCCc1cc(=O)oc2cc(OCC(=O)NCCCN3CCOCC3)ccc12	3	1	-30	-5	nt	nt
Cc1cccc(C(=O)N2CCNC(=O)C2CC(=O)Nc2cccc(Cl)c2)c1 (centres undefined)	1	24*	-11	0	-2	3
O=C(CN1C(=O)CSc2ccc(S(=O)(=O)N3CCOCC3)cc21)NCCc1ccccc1	-2	nt	1	-6	nt	nt
CCCCNc1cc(NC(C)=O)cc2cc(OC)c(OC)cc12	16	70*	nt	19	61*	73*
Cc1ccc(-n2nnc3c(=O)n(CC(=O)c4ccccc4)cnc32)cc1	-1	-5	6	1	nt	nt
CCOc1cc(/C=C2/SC(=S)N(CC3CCCO3)C2=O)ccc1O (centres undefined)	42*	30*	nt	11	35*	47*
CCCN1C(=O)/C(=C\C=C2/Sc3ccccc3N2CCO)SC1=S	15	64*	14	13	42*	54*
Cc1ccc(/C=C2/C(=O)ON=C2c2ccccc2)o1	-6	34*	13	17	17	25*
COCC(C)n1c(-c2ccc3c(c2)NC(=O)CO3)csc1=Nc1ccc(OC(F)F)cc1 (centres undefined)	1	0	1	-6	nt	nt
O=C(Nc1ccccc1O)c1c(O)c2c([nH]c1=O)CCCC2	-1	-1	-4	-1	nt	nt
CC1(C(=O)Nc2cccc(S(=O)(=O)N3CCOCC3)c2)Cc2ccccc2C(=O)O1 (centres undefined)	1	-1	-1	-1	nt	nt
CCN1CCN(c2c(/C=C3\SC(=S)N(Cc4ccco4)C3=O)c(C)c(C#N)c(=O)n2C)CC1	137	161*	nt	141	181*	172*
Cc1noc(C)c1NC(=O)Nc1cccc2c1O[C@H](CN(C)S(=O)(=O)c1cn(C)cn1)[C@@H](C)CN([C@H](C)CO)C2=O	-8	nt	1	2	nt	nt
CCN(CC)c1ccc(/C=N/OCC(=O)Nc2cccc(C)c2)cc1	30	34*	nt	19	43*	56*
O=C(CCc1cccc(Cl)c1)N1CCCC(Nc2ccccc2)C1 (centres undefined)	0	0	-1	-3	nt	nt
Cc1ccc(/C=C2/NC(=O)N(Cc3ccccc3F)C2=O)s1	75	69*	nt	41*	86*	86*
COc1ccc(/C=C/C(=O)c2c(O)cc(C)oc2=O)c(OC)c1	6	134*	45*	3	54*	75*
SMILES	HNF4A DNA FP	TPT1 inh	Rpn11 block	CSN deneddyl inh	TPT1 inh confirm	RNase T1 counter
Cc1cc(Br)ccc1OCCN1CC(C)OC(C)C1 (centres undefined)	1	48*	-4	0	10	12
c1ccc2c(CN3CCOCC3)csc2c1	-2	-5	-2	0	nt	nt
COc1cccc(/C=C2/SC(=S)N(CCCC(=O)Nc3ccc(O)cc3)C2=O)c1	3	2	-5	-1	nt	nt
CCOC(=O)/C(C#N)=C\c1ccc(N2CCN(C/C=C/c3ccccc3)CC2)cc1	6	46*	nt	17	82*	92*
O=C(CSc1nc2sc3c(c2c(=O)n1-c1ccccc1)CCCC3)N/N=C/c1ccc(C(=O)O)cc1	1	-4	6	-4	nt	nt
COc1ccc(/C=C(\C#N)C(=O)C(C)(C)n2cncn2)cc1	5	33*	12	1	3	4
CC(C)(C)c1ccc(C(=O)Nc2nnc(Cc3c[nH]c4ccccc34)s2)cc1	0	3	5	11	nt	nt
CC12CCC(=O)N1C(C(=O)N1CCN(S(=O)(=O)c3ccc(Br)cc3Cl)CC1)CS2 (centres undefined)	-2	-5	-9	4	nt	nt
COc1cc(C=C2C(=O)OC(c3ccccc3)OC2=O)cc(Br)c1O (centres undefined)	-6	-7	1	-2	nt	nt
Nc1c(C(=O)c2ccccc2)sc2nsc(SCCN3CCCC3)c12	38*	48*	nt	25	47*	56*
CC[C@@H]1[C@H]2CCCC(=O)N3CC[C@@H](C[C@@H]1OC(=O)Nc1ccccc1)[C@@H]23	4	-3	-3	4	nt	nt
COc1ccc(C2CC(c3c(O)cc(C)oc3=O)=NCCS2)c(OC)c1 (centres undefined)	5	42*	19	7	5	12
COc1ccccc1NS(=O)(=O)c1cccc(NS(=O)(=O)c2cc(C(=O)O)ccc2Cl)c1	0	nt	4	0	nt	nt
COc1ccccc1N1CCN(C(=O)c2cccc(C(=O)N3CCN(c4ccccc4OC)CC3)c2)CC1	1	1	-2	0	nt	nt
COc1cc(/C=C2\SC(=Nc3cccnc3)NC2=O)cc(OC)c1OC	8	52*	38	12	73*	84*
C=CCN1C(=O)C2(NNc3ccccc3O2)c2ccccc21 (centres undefined)	71*	85*	nt	29	103*	107*
N#C/C(=C\c1ccc(N2CCOCC2)o1)c1nc2ccccc2[nH]1	34	182*	nt	-21	158*	144*
Cc1sc2nc(COC(=O)c3ccc(N4CCCC4)c([N+](=O)[O-])c3)[nH]c(=O)c2c1C	28	69*	nt	9	69*	78*
CC(=O)Nc1ccc(S(=O)(=O)N2CCN(C(=O)C3COc4ccccc4O3)CC2)cc1 (centres undefined)	3	-1	-14	4	nt	nt
Cc1ccc(C(=O)OCC(=O)NCc2ccco2)cc1C	-2	nt	-6	-1	nt	nt
